# In the library only some 2.4% were active in any assay of this set; here they are far more common.
# H9c2 TAG inh = reduces triacylglycerol accumulation in H9c2 cells; Nile Red lipid (TAG) fluorescence; cells loaded with 200 µM oleic acid; inhibition, % at 12.5 µM; 0.66% of 230,000 active; AID 651582;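 active = pattern-corrected inhibition of lipid staining of at least 50% with the nuclear-stain viability signal not falling by more than 50%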
# MC4R antag cAMP = human MC4R antagonism in cAMP assay; MC4R-expressing cells, MTII-stimulated cAMP, LANCE TR-FRET; 0.48% of 360,000 active; AID 540295; P32245; inhibition, % at 6.5 µM;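 active = inhibition above its plate's cutoff, the mean of tested wells on that plate plus 3 SD, cut at about 29% in these data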
#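 Assay system: human MC4R-expressing U2OS cells; reagent: Melanotan II stimulation of cells; dosing: 6.5 µM single dose; timing: compound 30 min, challenge 1 h, detection 1 h; signal: TR-FRET cAMP assay; replicates: one well per compound, no replicates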
# aDG glyco up = alpha-DG glycosylation activation; Pro5-aDG cells, alpha-DG glycosylation AlphaScreen (IIH6); 0% Pro5, 100% B10-LARGE cell signal; activation, % at 10 µM; 0.22% of 360,000 active;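 active = activation of at least 8% versus controls, or a plate z-score of at least 8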;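 note: Pro5 are CHO cells carrying HIG-tagged alpha-DG that lacks glycosylation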
# MC4R ag barr = human MC4R agonism via beta-arrestin; P32245; U2OS MC4R beta-arrestin complementation, luminescence; percent of melanotan II response, DMSO zero; activation, % at 8.9 µM; 0.98% of 360,000 active;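 active = activation above a per-plate cutoff, the mean activation of sample wells on that plate plus 3 SD, cut at about 8% in these data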
# NTR1 ag = NTR1 (human) agonism; P30989; NTR1-U2OS beta-arrestin-GFP spot imaging, agonist mode; activation, % at 20 µM; 0.17% of 330,000 active;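 active = activation at or above 40% of the spot to cytoplasm intensity ratio, with at least 20 cells analyzed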
# Target sequence (P30989 whole entry, looked up): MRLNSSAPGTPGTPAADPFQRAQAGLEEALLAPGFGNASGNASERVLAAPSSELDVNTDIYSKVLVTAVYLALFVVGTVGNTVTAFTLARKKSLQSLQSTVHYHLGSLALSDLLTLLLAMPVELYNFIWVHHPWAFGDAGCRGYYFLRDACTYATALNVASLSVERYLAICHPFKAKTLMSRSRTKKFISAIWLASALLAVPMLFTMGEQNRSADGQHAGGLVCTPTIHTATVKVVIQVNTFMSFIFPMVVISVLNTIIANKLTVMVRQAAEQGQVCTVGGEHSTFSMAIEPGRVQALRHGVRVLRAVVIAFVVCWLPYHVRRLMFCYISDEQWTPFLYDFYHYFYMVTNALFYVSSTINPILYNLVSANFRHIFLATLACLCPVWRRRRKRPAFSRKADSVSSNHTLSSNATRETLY
# Tb MetRS inh = blocks T. brucei methionyl-tRNA synthetase activity | purified T. brucei MetRS, ATP depletion, Kinase-Glo luminescence | inhibition, % at 11.9 µM | 0.4% of 360,000 active;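 active = inhibition above a per-plate cutoff of the control wells' mean inhibition plus 3 SD, cut at about 5.5% in these data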
#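 Assay system: T. brucei methionyl-tRNA synthetase, purified | Medium: HEPES buffer with MgCl2, KCl, DTT, spermine, BSA, pyrophosphatase | Compound: 11.9 µM single point | Incubation: 15 min enzyme-compound preincubation, 2 h reaction, 10 min detection, 25 °C | Measured by: Kinase-Glo luciferase luminescence reporting remaining unconsumed ATP | Measure: % inhibition normalized to control-well medians | Replication: Singlicate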
# TbMetRS confirm = confirmation of Trypanosoma brucei MetRS inhibitors | shares compounds with Tb MetRS inh | T. brucei MetRS enzyme, luminescence (ATP depletion) | inhibition, % at 11.9 µM | 93% of 1,400 active | AID 624412; in the data active = inhibition above about 7%
# Jurkat tox = counter-screen for T. brucei MetRS inhibitors: Jurkat cell cytotoxicity; 12% of 1,400 active; inhibition, % at 8.3 µM; shares compounds with Tb MetRS inh; Jurkat cells viability, ATP luminescence; in the data active = inhibition above about 15%
# TbMetRS FP orth = inhibits T. brucei methionyl tRNA synthetase in orthogonal FP test | shares compounds with Tb MetRS inh | purified T. brucei MetRS, fluorescence polarization | inhibition, % at 11.9 µM | 44% of 1,400 active; in the data active = inhibition above about 17%
# Hits are given with their value; – = inactive; · = not tested or not shown.
SMILES,H9c2 TAG inh,MC4R antag cAMP,aDG glyco up,MC4R ag barr,NTR1 ag,Tb MetRS inh,TbMetRS confirm,Jurkat tox,TbMetRS FP orth
CCCC[C@@H]1CNCCN1CCc1cc(C(F)(F)F)cc(C(F)(F)F)c1,–,–,–,–,–,–,·,·,·
O=C(OC1CCOC1=O)c1ccccc1C(=O)c1ccc(Cl)c([N+](=O)[O-])c1 (configuration not stated),–,–,–,–,–,–,·,·,·
NC1=NC(=O)/C(=C\c2ccc(-c3ccc(Cl)cc3)o2)S1,–,–,–,–,–,9.1,34,22,49
Cc1cc(C)cc(Cn2c3ccc(NC(=S)NCc4ccccc4F)cc3c(=O)n2C)c1,–,–,–,–,·,8.5,33.3,–,–
Cc1cc(C)nc(Nc2nc(C(N)Cc3ccc(F)cc3)cs2)n1 (configuration not stated),–,–,–,–,·,–,·,·,·
O=C(NC(Cc1c[nH]c2ccccc12)C(=O)O)c1ccc(F)cc1 (configuration not stated),–,–,–,–,–,–,·,·,·
COc1cc(Cl)ccc1OC1(C)CCN(Cc2cccn2-c2nccs2)C1 (configuration not stated),–,–,–,–,·,–,·,·,·
CCC(=O)c1ccccc1OCC(=O)Nc1c(C)cccc1C,·,–,–,–,–,–,·,·,·
CC/C(=N/O)C(=O)c1ccc(Br)cc1,–,–,–,–,–,6.2,18.9,–,–
O=S(=O)(O)c1cccc2c(N=Nc3ccc(O)c4ncccc34)cccc12,·,–,–,–,·,–,·,·,·
O=C(c1ccccc1)c1cccc2ccccc12,–,–,–,–,·,–,·,·,·
CCCC(=O)N1CCC1(C)C(=O)Nc1cccc(OC(C)C)c1 (configuration not stated),–,–,–,–,·,–,·,·,·
O=C(NC1CCCCC1)C(c1ccc(-c2ccccc2)cc1)n1c(=O)c(-c2ccco2)nc2ccccc21 (configuration not stated),·,·,–,·,·,–,·,·,·
COc1ccc(N(CC(=O)Nc2ccc(Cl)cc2)S(=O)(=O)c2c(C)n[nH]c2C)cc1,·,–,–,–,–,8.7,17.9,–,–
CCC(C(=O)NC1CCCC1)n1c(C2CCCC2)nc2ccccc21 (configuration not stated),·,·,–,·,·,–,·,·,·
O=C(N/N=C/c1ccc(-c2ccc(S(=O)(=O)Nc3ncccn3)cc2)o1)c1cc2ccccc2cc1O,·,–,–,–,–,6.8,29.7,–,26.6
COc1ccc(N2CCN(C(=O)CCCSc3nc4ccccc4[nH]3)CC2)cc1,–,–,–,–,–,6.6,20,–,–
Clc1ccc2c(NCc3ccccc3)ccnc2c1,·,–,–,–,–,7.9,20,19,–
Cc1ccc(S(=O)(=O)Nc2ccnc3ccccc23)cc1,–,–,–,–,–,7.0,15,–,–
CN(CCC(=O)Nc1ccc(Cl)cc1)Cc1ccccc1,·,–,–,–,–,13.8,30.7,–,–
O=C1Nc2ccccc2-n2nnnc2C1N1CCN(c2ccc(C(F)(F)F)cn2)CC1 (configuration not stated),·,·,–,·,·,–,·,·,·
Cc1cc(SCC(=O)N/N=C/c2ccc(O)c(O)c2O)c(C)cc1Br,·,–,–,–,–,76.4,103.5,56.1,84.3
O=[N+]([O-])c1ccc(NC(=S)NCCc2ccc(Cl)cc2)cc1,–,–,–,–,–,6.9,13.1,35.9,47.3
CCOC(=O)CNC(=O)C1CCCc2c1[nH]c1ccc(Cl)cc21 (configuration not stated),–,–,–,–,–,12.2,19.9,–,–
Nc1nnc(CC(=O)N/N=C/c2ccc(-c3ccccc3)o2)s1,·,–,–,–,–,8.1,–,–,–
SMILES,H9c2 TAG inh,MC4R antag cAMP,aDG glyco up,MC4R ag barr,NTR1 ag,Tb MetRS inh,TbMetRS confirm,Jurkat tox,TbMetRS FP orth
CN1CCN(C(=O)C[C@H]2CC[C@H]3[C@@H](COC[C@@H](O)CN3Cc3cccc(F)c3)O2)CC1,·,·,–,·,·,–,·,·,·
COc1cccc(C2c3[nH]c4ccccc4c3C[C@H]3C(=O)N(C4CC4)CC(=O)N23)c1 (some centres not stated),·,–,–,–,–,16,30,–,22
O=C1NC[C@@H](CCCCN2C[C@H](Cc3ccc(O)cc3)N(Cc3ccccc3)C(=O)C2=O)N(CC2CCCCC2)C1=O,·,·,–,·,·,–,·,·,·
CC12CCC(=O)C=C1CCC1C2C(O)CC2(C)C(c3csc(N)n3)CCC12 (configuration not stated),–,–,–,–,·,–,·,·,·
O=C(NCc1cccc(C(F)(F)F)c1)c1csc([C@H]2C[C@H](O)[C@@H](CO)O2)n1,–,–,–,–,·,–,·,·,·
O=c1[nH]c(Nc2ccccc2)cc2ccccc12,–,–,–,–,–,8.1,–,–,–
Cc1ccc(S(=O)(=O)c2c(N)n(CCN3CCOCC3)c3nc4ccccc4nc23)cc1C,–,–,–,–,–,–,·,·,·
CSc1nc2ccccc2n1CC(=O)Nc1cc(C(F)(F)F)ccc1N1CCOCC1,–,–,–,–,–,12.9,20.8,–,–
O=C(c1ccc(S(=O)(=O)N2CCCCC2)cc1)N1CCN(c2ccccc2)CC1,·,–,–,–,–,–,·,·,·
Cc1ccc(CN2CC(C(=O)N(C)CC(=O)Nc3cccc(F)c3)CC2=O)cc1 (configuration not stated),·,–,–,–,–,–,·,·,·
O=C1NC(Cc2ccccc2)c2nc3cc(Cl)ccc3c(=O)n2-c2ncccc21 (configuration not stated),–,–,–,–,·,–,·,·,·
S=c1[nH]nc(-c2cccc(Cl)c2)n1Cc1ccccc1,·,–,–,–,–,–,·,·,·
C[C@H](O)[C@@H]1CN2CCc3c([nH]c4ccccc34)[C@@H]2C[C@@H]1N(C)C(=S)NCCc1ccccc1,·,·,–,·,·,7.8,6.7,–,–
C#CCN(C)CCCOc1ccc(Cl)cc1Cl,–,–,–,–,–,7.3,18.2,–,–
Cc1ccccc1CN1C(=O)CN(S(C)(=O)=O)CC1(C)C(=O)NC(C)C (configuration not stated),·,·,–,·,·,–,·,·,·
CCN(CC)C(=O)CCCOc1ccc(Cl)cc1Cl,–,–,–,–,–,9.1,16.2,–,–
CCc1cccc(NC(=O)CCCSc2nc3ccccc3[nH]2)c1,·,–,–,–,–,26,44,–,17
CC(=O)Nc1nnc(CCS(=O)(=O)c2ccc(C)c(C)c2)s1,·,–,–,–,–,–,·,·,·
Oc1ccc(C[C@H]2CNC(=S)N2C[C@H]2CCCN2C[C@H](Cc2ccccc2)N2C[C@H](Cc3ccccc3)N(CC3CCCCC3)C2=S)cc1,·,·,–,·,·,–,·,·,·
CS(=O)(=O)N(CC(=O)Nc1ccc2c(c1)OCO2)Cc1ccc(Cl)cc1,–,–,–,–,–,14,23,–,–

# Screening data: PubChem, several laboratories
